Measured values reported in publication PMC9449982 (Molecular Pharmaceutics, 2022).
Converted amounts (≈) assume the structure as drawn. “And” between values parts separate entries of the source, which are not always exact repeats. Identical values can stand only once. Like-named read-outs stand apart in the source and are kept apart here.

What was measured:
[1] = Amorphous solubility determination, ultracentrifugation; format: physicochemical; conditions: phosphate buffer with HPMCAS, pH 6.5, aqueous buffer, kinetic from dmso stock
How it was run: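 Test compound DMSO stock added to 50 mM pH 6.5 sodium phosphate buffer with 100 μg/mL predissolved HPMCAS, keeping organic solvent below 2% (v/v). Mixture stirred 15 min to form amorphous aggregates, then spun at 35,000 rpm for 30 min. Supernatant diluted 1:1 in mobile phase and quantified by isocratic C18 HPLC at 210 nm. At least triplicate.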

[2] = Flux measurements, Franz diffusion cells; format: in vitro ADME
[3] = Particle size determination by dynamic light scattering; format: physicochemical
[4] = cited from earlier work
[5] = cited from earlier work; for glass transition temperature (Tg) / Tg, dry: dry
[6] = Wet glass transition temperature; format: physicochemical; conditions: amorphous drug equilibrated at 97% relative humidity 48 h; DSC onset
How it was run: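 Amorphous test compound powder was freshly prepared and vacuum-dried overnight at room temperature. Then 5–10 mg in open hermetic pans was held at 97% relative humidity (saturated potassium sulfate) for 48 h. Pans sealed; DSC run 0 to 90 °C at 10 °C/min. Onset glass transition taken as wet Tg. Triplicate.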

COC(=O)N[C@H](C(=O)N[C@@H](Cc1ccccc1)[C@@H](O)CN(Cc1ccc(-c2ccccn2)cc1)NC(=O)[C@@H](NC(=O)OC)C(C)(C)C)C(C)(C)C [atazanavir]
solubility at 15 min [1]: 37.7 ± 3.2 µg/mL (≈ 53.5 µM) | transmembrane flux ([2]; donor ∼20 μg/mL, 150 rpm, no BSA, 37 °C): 0.023 ± 0.003 μg/(min·cm^2) | transmembrane flux ([2]; donor ∼20 μg/mL, 300 rpm, no BSA, 37 °C): 0.030 ± 0.003 μg/(min·cm^2) | transmembrane flux ([2]; donor ∼20 μg/mL, 500 rpm, no BSA, 37 °C): 0.041 ± 0.005 μg/(min·cm^2) | transmembrane flux ([2]; donor ∼40 μg/mL (amorphous solubility), 300 rpm, no BSA, 37 °C): 0.048 ± 0.012 μg/(min·cm^2) | transmembrane flux ([2]; donor ∼40 μg/mL, 500 rpm, no BSA, 37 °C): 0.070 ± 0.008 μg/(min·cm^2) | transmembrane flux ([2]; donor ∼40 μg/mL, 1000 rpm, no BSA, 37 °C): 0.072 ± 0.019 μg/(min·cm^2) | donor concentration at which a flux plateau was observed ([2]; stirring rates equal to or higher than 300 rpm, no BSA): about 150 μg/mL | Z-average ([3]; particles from stock 5 mg/mL, 1000 rpm, 37 °C): 193 ± 4 nm | diffusion coefficient Dp ([3]; particles from stock 5 mg/mL, 1000 rpm, 37 °C (193 nm), listed as ATZ): 3.43 ± 0.07 ×10^–8 cm^2/s | Z-average ([3]; particles from stock 20 mg/mL, 1000 rpm, 37 °C): 460 ± 23 nm | diffusion coefficient Dp ([3]; particles from stock 20 mg/mL, 1000 rpm, 37 °C (460 nm), listed as ATZ): 1.44 ± 0.07 ×10^–8 cm^2/s | pKa ([4]; basic): 4.52,[45] basic | glass transition temperature (Tg) [5]: 104 °C | Tg, wet ([5]; water saturated amorphous precipitates): 51 °C

Clc1ccccc1C(c1ccccc1)(c1ccccc1)n1ccnc1 [clotrimazole]
solubility at 15 min [1]: 7.7 ± 0.3 µg/mL (≈ 22.3 µM) | bulk concentration at which a flux plateau was observed ([2]; 150 rpm, 37 °C, 3% BSA): around 150 μg/mL | pKa ([4]; basic): 5.89,[45] basic | Tg, dry [5]: 28,[45] NA ^a °C | glass transition temperature (Tg) [5]: 28 °C

Cc1cccc(C)c1OCC(=O)N[C@@H](Cc1ccccc1)[C@@H](O)C[C@H](Cc1ccccc1)NC(=O)[C@H](C(C)C)N1CCCNC1=O [lopinavir]
solubility at 15 min [1]: 19.3 ± 2 µg/mL (≈ 30.7 µM) | Tg, wet [6]: 42 °C and 42.2 ± 1.8 °C | Z-average ([3]; particles from stock 5 mg/mL, 1000 rpm, 25 °C): 254 ± 3 nm | diffusion coefficient Dp ([3]; particles from stock 5 mg/mL, 1000 rpm, 25 °C (254 nm), listed as LPV): 1.94 ± 0.00 ×10^–8 cm^2/s | Z-average ([3]; particles from stock 12 mg/mL, 300 rpm, 25 °C): 454 ± 10 nm | diffusion coefficient Dp ([3]; particles from stock 12 mg/mL, 300 rpm, 25 °C (454 nm), listed as LPV): 1.09 ± 0.00 ×10^–8 cm^2/s | Z-average ([3]; particles from stock 20 mg/mL, 300 rpm, 25 °C): 839 ± 15 nm | diffusion coefficient Dp ([3]; particles from stock 20 mg/mL, 300 rpm, 25 °C (839 nm), listed as LPV): 0.59 ± 0.01 ×10^–8 cm^2/s | pKa ([4]; no reference printed): not dissociated at physiological pHs | pKa ([4]; no reference printed, listed as Lopinavir): not expected to dissociate within physiological pH ranges | Tg, dry [5]: 69 °C | glass transition temperature (Tg) [5]: 69 °C
